Results: ChEMBL document CHEMBL4513216, “Probing the Open Global Health Chemical Diversity Library for Multistage-Active Starting Points for Next-Generation Antimalarials” (ACS Infect Dis, 2020)

Experiment: Toxicity liver stage against HepG2, at 10uM
Format: cell-based
Design: test concentration 10 uM, cell line HepG2-A16-CD81EGFP
Conditions: human, HepG2-A16-CD81EGFP cells; read-out: INHIBITION
Procedure, shortened: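 Uninfected HepG2-A16-CD81EGFP cells, 3 × 10^3 per well, 1536-well, plated on prespotted compound at 10 μM final, parasite-free screening media added to match infected plates; puromycin 10 μM positive, DMSO 0.5% negative; run in parallel with 48 h PbLuc assay at 37 °C, 5% CO2; viability by CellTiter-Glo luminescence, normalized to controls.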

| Compound | cytotoxicity at 10 µM [%] |
| --- | --- |
| Cn1ccnc1CN1CCCCC1c1nc(-c2ccccc2)no1 (stereo not drawn) | -47.5 |
| COCCCNC(=O)CCn1ncc2c(Cl)cccc21 | 7.72 |
| COc1ccc(CNCC2CN(C3CC3)CCO2)cc1OC (stereo not drawn) | -17 |
| Cn1cccc1C(=O)N1C[C@@H]2C[C@@H](c3nc(C4CC4)cs3)O[C@@H]2C1 | -113 |
| CN(C)c1cc2c(nn1)CCN(C(=O)C1CCc3ccccc31)C2 (stereo not drawn) | -12.2 |
| Cc1ccsc1CN(Cc1ccccn1)CC(C)C | -13.4 |
| Fc1ccc2c(c1)C1(CCNCC1)CC2NC1CC1 (stereo not drawn) | -117 |
| Cc1cnc2c(S(=O)(=O)NC3CCS(=O)(=O)C3)cccc2c1 (stereo not drawn) | -2.28 |
| Cc1ccc(NC2CCN(C(=O)c3cccc4[nH]ncc34)CC2)nn1 | -13.7 |
| CCc1nc(CCNC(=O)C2CC2)sc1C | -14.1 |
| Cc1cccc(-c2nc(C)nn2CC(=O)NC2CCCC2)c1 | -12.5 |
| O=S(=O)(c1ccccc1N1CC(n2cccn2)C1)C(F)(F)F | 6.68 |
| CCc1nc(CCNc2ncccc2S(N)(=O)=O)sc1C | -3.23 |
| O=S(=O)(C1CC1)N1C[C@@H]2CN(Cc3cccs3)CCO[C@@H]2C1 | -134 |
| O=C(NCc1csc(Br)c1)c1cnccn1 | -23.3 |
| CCOC1CCCN(C(=O)c2[nH]nc(C(C)C)c2Br)C1 (stereo not drawn) | -6.78 |
| NCCC(=O)N1CCC2(CC1)CN(C(=O)Cc1cccc(Cl)c1)CCO2 | 5.56 |
| Cc1cnn(Cc2ccc(NC(=O)N3CCCC3)cc2)c1 | 1.18 |
| CCOc1nc2cnccc2n(CC(=O)NCc2ccc(C)cc2)c1=O | -0.0308 |
| Fc1cnc(N2CC[C@@H](N3CCOCC3)[C@@H]2Cc2ccccc2)nc1 | 3.67 |
| Cn1cc(CN2CCCC(O)C2)c(-c2ccccc2F)n1 (stereo not drawn) | -2.31 |

| Compound | cytotoxicity at 10 µM [%] |
| --- | --- |
| Cc1cc(C[C@@H]2COC[C@@H]2NC(=O)CN2CCc3ccccc3C2)on1 | 6.7 |
| Cc1ccc(-c2nnc(CNCCn3cccn3)o2)cc1 | -26.1 |
| CCc1csc(NC(=O)Nc2c(C)n[nH]c2C)n1 | -3.41 |
| CCS(=O)(=O)N[C@@H]1CN(Cc2cc(C)on2)C[C@@H]2CCCO[C@@H]21 | -6.01 |
| c1cc(CNc2ccc(-c3nc(C4CC4)no3)cn2)no1 | 1.79 |
| Cc1cc(C)n(CC(=O)N2CCC(Nc3cccnn3)CC2)n1 | -0.397 |
| O=C(c1ccoc1)N1CCC(NCc2ccccc2-n2ccnc2)CC1 | 5.89 |
| COc1ccc(F)c(NCc2cnn(C3CCS(=O)(=O)C3)c2)c1 (stereo not drawn) | 2.65 |
| OCC(O)CSCc1cn(-c2ccc(F)c(Cl)c2)nn1 (stereo not drawn) | 9.51 |
| CS(=O)(=O)Cc1nc(CNc2ccc(F)c(F)c2)cs1 | -6.92 |
| Cc1ccc(CNC(c2ccc(F)cc2)c2nccn2C)o1 (stereo not drawn) | 0.841 |
| Cc1ccccc1SCC(=O)NC1CCC(O)CC1 (stereo not drawn) | 9.58 |
| Cc1cccc(-c2nc(CN3CCc4cncnc4C3)no2)c1 | -10.4 |
| Cn1cc(C(=O)Nc2ccc(CC(=O)NC3CC3)cc2)nn1 | -7.42 |
| CC(c1nc(C(C)(C)C)no1)N1CCC(N2CCCC2)CC1 (stereo not drawn) | 3.63 |
| O=C(Cc1cccs1)NC1(C(=O)NCC2CC2)CCCC1 | 4.19 |
| Cn1cnnc1C1CCCN(C(=O)NCCc2ccccn2)C1 (stereo not drawn) | -21.5 |
| Cc1ccc(-c2nc(CN3CCCC3Cn3cncn3)cs2)o1 (stereo not drawn) | -7.88 |
| CC(C)(C)c1nc(C(C)(C)NC(=O)C2CC(=O)N(CC3CC3)C2)no1 (stereo not drawn) | -5.4 |
| CN1CCC[C@H]1c1nc(-c2cncnc2N)no1 | 2.6 |
| O=C(CN1CCCS(=O)(=O)CC1)NCc1ccccc1F | 3.76 |

| Compound | cytotoxicity at 10 µM [%] |
| --- | --- |
| CS(=O)(=O)N1CCCc2sc(C(=O)NC3CC3)nc21 | -143 |
| CN(CCc1ccccc1)c1cnn(Cc2ccccn2)c(=O)c1 | -7.03 |
| Cc1nccc(N[C@H]2CN(CC(C)(C)N3CCOCC3)C[C@@H]2C2CC2)n1 | 3.03 |
| CNC(=O)CN1CC[C@H]2CN(C(=O)c3ccc(C)nc3)C[C@H]2C1 | 1.61 |
| CCOC(=O)CN(C)Cc1cnc(C)s1 | 20.2 |
| CCn1ccnc1CN1C[C@@H](CN2CCCC2)[C@@H](CO)C1 | -9.96 |
| Cc1cc(NC(=O)c2ccc(CN3CC[C@H](O)C3)cc2)ccc1F | 4.5 |
| CCc1nccn1CCC(=O)N1CC(=O)N(c2ccccc2C)CC1C (stereo not drawn) | -15 |
| Cc1cc(C(=O)Nc2ccc(OC3CCOCC3)c(C)c2)[nH]n1 | -8.03 |
| Cc1cncc(C2CCN(C(=O)CCc3ccnn3C)CC2)n1 | -28.8 |
| CNc1cc(C2CCCN2Cc2ccccc2OCC(=O)O)ccn1 (stereo not drawn) | -0.645 |
| CCc1ccsc1C(=O)N1CCN(CC(C)O)CC1 (stereo not drawn) | -33.1 |
| Cc1csc(N2CCN(C(=O)CCNc3ncccn3)CC2)n1 | -10.1 |
| CCc1ocnc1C(=O)N1CCN(c2nncc3ccccc23)CC1 | 6.61 |
| CN(c1ncnc2ccccc12)C1CCCN(c2cccnn2)C1 (stereo not drawn) | 19.5 |
| Cc1ccsc1CN(C)C(=O)c1cc2c([nH]c1=O)CCCC2=O | -5.36 |
| CC(=O)N1CCCC1c1csc(Nc2cnccn2)n1 (stereo not drawn) | 2.09 |
| O=C1CCCN1CCC1CCN(C2CCC3(CCNCC3)CC2)CC1 | 10.9 |
| Fc1cccc(-c2nc(CN3CCCC(Cn4cncn4)C3)co2)c1 (stereo not drawn) | -12.5 |
| C[C@@H]1CN(C(=O)c2cc(COc3ccc4c(c3)OCO4)[nH]n2)C[C@H](C)O1 | -6.37 |
| O=C(CCOc1ccc(Br)cc1)N1CCN(c2cnccn2)CC1 | 0.207 |

| Compound | cytotoxicity at 10 µM [%] |
| --- | --- |
| O=C([C@@H]1COC[C@H]2CN(C3CCOCC3)C[C@H]21)N1CCCCO1 | -6.28 |
| NCC(CO)Cc1ccc(OC(F)(F)F)cc1 (stereo not drawn) | 8.65 |
| Cn1ccc(C(=O)Nc2nnc(-c3ccccn3)[nH]2)cc1=O | 6.69 |
| COc1cccc(OCC(=O)N2CCOc3ccncc32)c1 | 7.68 |
| COc1ccc2c(c1)C(NCCc1ccccn1)CCCO2 (stereo not drawn) | -6.03 |
| O=C(O)[C@]12CCCN(Cc3ccsc3)C[C@H]1CN(c1ccccn1)C2 | -139 |
| CC1CCc2nc(NC(=O)CN(C)C(=O)c3ccco3)sc2C1 (stereo not drawn) | -11.4 |
| CC(C)C(Sc1nncn1C1CC1)C(=O)NCc1cccnc1 (stereo not drawn) | -6.86 |
| N#CCCSc1nnc(Cc2ccccc2F)o1 | -11.7 |
| c1cnnc(N2CCCC2CNCc2csc(-c3ccco3)n2)c1 (stereo not drawn) | -8.42 |
| CCn1nc(C)c(CCNC(=O)C2CCCN(C(C)=O)C2)c1C (stereo not drawn) | -20.8 |
| Cn1cc(C2COC3(CCN(C(=O)c4cnccn4)CC3)C2)cn1 (stereo not drawn) | -68.5 |
| Cc1cc2n(n1)CC(CNCc1ccnc(-n3ccnc3C)c1)CN2 (stereo not drawn) | -4.95 |
| CCc1nc(CN2CCN(C(=O)C3CCCCC3)CC2)cs1 | 3.64 |
| Cc1ccc(C(NCC(=O)N2CCNC(=O)C2)c2ccccc2)cc1 (stereo not drawn) | 2.1 |
| CCN(Cc1nnsc1Cl)C(C)c1ccc(C#N)cc1 (stereo not drawn) | 18.9 |
| CN(C)c1ncccc1C(=O)N1CCc2c(ncn2C2CC2)C1 | 1.28 |
| O=C1N(c2ccsc2)CCC12CCCN(c1ncc(F)cn1)C2 (stereo not drawn) | -105 |
| O=S(=O)(Nc1ccc(N2CCOCC2)cn1)c1ccc(F)cc1 | -6.64 |
| CCc1oc(C(=O)N[C@@H]2c3ccccc3C[C@@H]2O)cc1CN1CCCC1 | -5.65 |
